# Reference: article PMC12928844 (Nature, 2025)
# How the values were obtained:
# K^cPC PDAC tumours = assay: Autochthonous K^cPC PDAC mouse model treatment study; format: in vivo; details: 2 weeks of treatment, 10 mg kg−1 daily
# How it was run: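 C57BL/6;129S1 mixed-background mice of both sexes, with littermates as controls. Control and monotherapy groups went through the same procedure but received vehicle. The survival end point was set by overall health criteria scoring, and health status and weight were checked daily.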
# K^c/cP LUAD tumours = assay: K^c/cP LUAD mouse model treatment study; format: in vivo; details: at humane end point; about 100 nodules per mouse at start
# [1] = tested on: NSD2 and H3K36me2 levels in cell lines; assay: Western blot after KRASi treatment; format: cell-based; details: 100 nM sotorasib, 1 day
# K^c/cP LUAD tumour cells = assay: scRNA-seq tumour fitness score of K^c/cP tumours; format: in vivo, mouse; details: 3 weeks of treatment
# How it was run: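 KC/CP lung tumour-bearing mice (mixed C57BL/6;129S1, both sexes, littermate controls) received test compound at 100 mg kg−1 once daily i.p. in 40% (2-hydroxypropyl)-β-cyclodextrin, or vehicle. Tumour cells were filtered through 70 μm strainers, given ACK red-cell lysis, washed and counted for scRNA-seq. Malignant cells were called by inferCNV against normal mouse lung alveolar cells.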
compound,measurement,setting,value
"C=CC(=O)N1CCN(c2nc(=O)n(-c3c(C)ccnc3C(C)C)c3nc(-c4c(O)cccc4F)c(F)cc23)[C@@H](C)C1 [KRASi, sotorasib]",ERK1/2 phosphorylation in PDAC tumour lysates (western),K^cPC PDAC tumours,blocked ERK1 and ERK2 (ERK1/2) phosphorylation
same,individual tumours (nodules) eliminated,K^c/cP LUAD tumours,~75%
same,levels of NSD2 or H3K36me2 (western),[1],does not impact
same,tumour fitness score (scRNA-seq),K^c/cP LUAD tumour cells,decreased score
